Activity calls are given as the source filed them. The calls are words filed in the database; no cut-off is given here. Residues, ends and D or L forms follow the SMILES beside them. *: point of attachment. X1 = O=C(c1ccccc1-c1c2ccc(=O)cc-2oc2cc(O)ccc12)*
Legend:
[1] = target: T1, Coagulation factor XIII B chain (Homo sapiens) (UniProt P05160); assay: Binding affinity to nonactivated recombinant F13B subunit (unknown origin) by microscale thermophoresis method
T1 sequence (whole entry): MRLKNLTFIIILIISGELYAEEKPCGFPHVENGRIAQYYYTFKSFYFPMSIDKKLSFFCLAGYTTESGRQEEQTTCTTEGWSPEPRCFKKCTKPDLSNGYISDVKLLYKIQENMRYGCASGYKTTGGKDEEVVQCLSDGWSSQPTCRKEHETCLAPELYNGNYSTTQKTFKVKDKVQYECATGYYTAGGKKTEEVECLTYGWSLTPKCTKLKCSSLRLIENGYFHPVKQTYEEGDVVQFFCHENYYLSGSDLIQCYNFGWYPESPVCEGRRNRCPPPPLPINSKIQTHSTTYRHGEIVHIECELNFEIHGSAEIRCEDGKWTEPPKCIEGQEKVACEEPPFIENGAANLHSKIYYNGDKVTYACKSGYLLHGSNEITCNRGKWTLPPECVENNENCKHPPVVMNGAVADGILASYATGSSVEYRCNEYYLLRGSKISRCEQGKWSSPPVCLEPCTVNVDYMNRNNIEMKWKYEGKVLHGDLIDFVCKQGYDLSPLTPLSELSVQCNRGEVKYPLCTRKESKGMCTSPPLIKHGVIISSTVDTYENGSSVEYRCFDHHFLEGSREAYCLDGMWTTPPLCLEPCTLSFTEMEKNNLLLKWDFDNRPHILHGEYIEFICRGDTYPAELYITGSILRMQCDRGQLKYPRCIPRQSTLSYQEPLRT
Summary of the method: (§1)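 Carboxyfluorescein-labeled peptide (2 μM solution, before mixing) in 50 mM Tris-HCl pH 7.5, 0.9% w/v NaCl, with Tween-20 to 0.1% final. Mixed with an equal volume of protein (FXIIIa, FXIII-A or FXIII-B) in the same buffer, 15 concentrations spanning 3.1 μM to 0.1 nM. After 20 min incubation, the mixture was loaded into glass capillaries and thermophoresis read three times per capillary.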

[2] = target: T2, Coagulation factor XIII A chain (Homo sapiens, UniProt P00488); assay: Inhibition of recombinant F13a (unknown origin) using H-Tyr-Glu(pNA)-Val-Lys-Val-Ile-Gly-NH2 as substrate by chromogenic assay
T2 sequence (P00488 whole entry): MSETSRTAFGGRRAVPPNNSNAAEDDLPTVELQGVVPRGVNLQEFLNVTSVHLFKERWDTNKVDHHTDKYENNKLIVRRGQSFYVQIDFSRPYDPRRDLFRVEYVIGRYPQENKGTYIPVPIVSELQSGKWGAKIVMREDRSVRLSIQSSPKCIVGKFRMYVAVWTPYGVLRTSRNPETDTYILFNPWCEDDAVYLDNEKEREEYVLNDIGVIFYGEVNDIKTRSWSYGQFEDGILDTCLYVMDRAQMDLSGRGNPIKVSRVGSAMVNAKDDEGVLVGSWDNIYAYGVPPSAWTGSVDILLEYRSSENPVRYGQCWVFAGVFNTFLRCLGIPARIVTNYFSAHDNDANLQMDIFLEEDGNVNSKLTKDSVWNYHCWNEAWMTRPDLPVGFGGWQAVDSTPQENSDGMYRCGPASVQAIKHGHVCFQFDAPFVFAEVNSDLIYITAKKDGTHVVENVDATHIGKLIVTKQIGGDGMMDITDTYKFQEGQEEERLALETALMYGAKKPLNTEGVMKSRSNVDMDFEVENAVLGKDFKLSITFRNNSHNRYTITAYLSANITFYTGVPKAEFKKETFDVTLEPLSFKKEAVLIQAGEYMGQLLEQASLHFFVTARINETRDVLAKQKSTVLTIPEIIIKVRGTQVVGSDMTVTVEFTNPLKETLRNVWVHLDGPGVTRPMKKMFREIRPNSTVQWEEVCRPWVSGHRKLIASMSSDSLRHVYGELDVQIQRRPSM

[3] = target: T3, Coagulation factor XIII A chain (Homo sapiens) (UniProt P00488); assay: Binding affinity to nonactivated recombinant F13A subunit (unknown origin) by microscale thermophoresis method; summary of the method: as §1
T3 sequence (whole entry): T2 sequence (P00488 whole entry)

[4] = target: T4, Protein-glutamine gamma-glutamyltransferase (Homo sapiens) (UniProt P21980); assay: Inhibition of human TGase-2 using fluorogenic FRET substrate at 10 uM
T4 sequence (whole entry): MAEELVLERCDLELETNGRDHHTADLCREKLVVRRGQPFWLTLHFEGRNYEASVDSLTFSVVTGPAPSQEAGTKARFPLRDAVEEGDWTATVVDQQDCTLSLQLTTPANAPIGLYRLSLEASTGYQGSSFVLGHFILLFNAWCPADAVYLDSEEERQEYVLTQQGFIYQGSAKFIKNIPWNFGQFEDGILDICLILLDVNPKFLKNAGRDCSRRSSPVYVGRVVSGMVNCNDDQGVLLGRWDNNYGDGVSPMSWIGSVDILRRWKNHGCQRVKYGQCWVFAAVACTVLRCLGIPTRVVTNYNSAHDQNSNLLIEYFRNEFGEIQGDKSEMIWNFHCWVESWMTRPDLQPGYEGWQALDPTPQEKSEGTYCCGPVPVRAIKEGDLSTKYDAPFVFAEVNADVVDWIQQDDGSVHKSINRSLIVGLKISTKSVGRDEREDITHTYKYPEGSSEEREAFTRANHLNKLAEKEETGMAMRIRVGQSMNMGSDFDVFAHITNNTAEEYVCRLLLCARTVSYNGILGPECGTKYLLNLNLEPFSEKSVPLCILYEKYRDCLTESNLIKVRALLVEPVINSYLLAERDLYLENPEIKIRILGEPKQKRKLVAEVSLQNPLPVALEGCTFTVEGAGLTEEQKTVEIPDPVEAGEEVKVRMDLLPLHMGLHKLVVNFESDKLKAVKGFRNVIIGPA

[5] = target: T2, Coagulation factor XIII A chain; assay: Binding affinity to recombinant F13A (unknown origin) by microscale thermophoresis method; summary of the method: as §1

| Activity [1] | IC50 [2] | Activity [3] | inhibition [4] | Kd [5] | SMILES |
| --- | --- | --- | --- | --- | --- |
| inactive | 1700 nM | inactive | – | – | CC[C@H](C)[C@H](NC(=O)[C@H](CC(=O)O)NC(=O)[C@H](CC(=O)O)NC(=O)[C@H](CCSC)NC(=O)[C@@H]1CCCN1C(=O)[C@H](CCCCN)NC(=O)[C@@H](NC(=O)[C@H](CC(C)C)NC(=O)[C@H](CCC(=O)O)NC(=O)[C@H](CO)NC(=O)[C@H](CCCNC(=N)N)NC(=O)[C@@H]1CCCN1C(=O)[C@H](CCCNC(=N)N)NC(=O)[C@H](CS)NC(=O)[C@H](CCC(N)=O)NC(=O)[C@@H]1CCCN1C(=O)[C@@H](NC(=O)[C@H](Cc1ccccc1)NC(=O)[C@H](C)N)[C@@H](C)CC)[C@@H](C)CC)C(=O)N[C@@H](Cc1ccc(O)cc1)C(=O)N[C@@H](CCC(N)=O)C(=O)N[C@@H](CCCNC(=N)N)C(=O)N1CCC[C@H]1C(=O)N[C@H](C(=O)N[C@@H](CCC(=O)O)C(=O)N[C@@H](Cc1ccccc1)C(=O)N1CCC[C@H]1C(=O)N[C@@H](CC(N)=O)C(=O)N[C@@H](CC(C)C)C(=O)N1CCC[C@H]1C(=O)N[C@@H](CC(C)C)C(=O)N[C@@H](CCCCN)C(=O)N1CCC[C@H]1C(=O)N[C@@H](CCCNC(=N)N)C(=O)N[C@@H](CCC(=O)O)C(=O)O)C(C)C (H-AFIPQCRPRSELIKPMDDIYQRPVEFPNLPLKPRE-OH) |
| inactive | 2200 nM | inactive | < 10% | – | CC[C@H](C)[C@H](NC(=O)[C@H](CC(=O)O)NC(=O)[C@H](CC(=O)O)NC(=O)[C@H](CCSC)NC(=O)[C@@H]1CCCN1C(=O)[C@H](CCCCN)NC(=O)[C@@H](NC(=O)[C@H](CC(C)C)NC(=O)[C@H](CCC(=O)O)NC(=O)[C@H](CO)NC(=O)[C@H](CCCNC(=N)N)NC(=O)[C@@H]1CCCN1C(=O)[C@@H](N)CCCNC(=N)N)[C@@H](C)CC)C(=O)N[C@@H](Cc1ccc(O)cc1)C(=O)N[C@@H](CCC(N)=O)C(=O)N[C@@H](CCCNC(=N)N)C(=O)N1CCC[C@H]1C(=O)N[C@H](C(=O)N[C@@H](CCC(=O)O)C(=O)N[C@@H](Cc1ccccc1)C(=O)N1CCC[C@H]1C(=O)N[C@@H](CC(N)=O)C(=O)N[C@@H](CC(C)C)C(=O)N1CCC[C@H]1C(=O)N[C@@H](CC(C)C)C(=O)N[C@@H](CCCCN)C(=O)N1CCC[C@H]1C(=O)N[C@@H](CCCNC(=N)N)C(=O)N[C@@H](CCC(=O)O)C(=O)O)C(C)C (H-RPRSELIKPMDDIYQRPVEFPNLPLKPRE-OH) |
| – | 1900 nM | – | – | – | CC[C@H](C)[C@H](NC(=O)[C@H](CC(=O)O)NC(=O)[C@H](CC(=O)O)NC(=O)[C@H](CCSC)NC(=O)[C@@H]1CCCN1C(=O)[C@H](CCCCN)NC(=O)[C@@H](NC(=O)[C@H](CC(C)C)NC(=O)[C@H](CCC(=O)O)NC(=O)[C@@H](N)CO)[C@@H](C)CC)C(=O)N[C@@H](Cc1ccc(O)cc1)C(=O)N[C@@H](CCC(N)=O)C(=O)N[C@@H](CCCNC(=N)N)C(=O)N1CCC[C@H]1C(=O)N[C@H](C(=O)N[C@@H](CCC(=O)O)C(=O)N[C@@H](Cc1ccccc1)C(=O)N1CCC[C@H]1C(=O)N[C@@H](CC(N)=O)C(=O)N[C@@H](CC(C)C)C(=O)N1CCC[C@H]1C(=O)N[C@@H](CC(C)C)C(=O)O)C(C)C (H-SELIKPMDDIYQRPVEFPNLPL-OH) |
| inactive | – | inactive | – | < 100 nM | CC[C@H](C)[C@H](NC(=O)CNC(=O)[C@H](CCC(N)=O)NC(=O)[C@H](Cc1cnc[nH]1)NC(=O)[C@H](Cc1c[nH]c2ccccc12)NC(=O)[C@H](CCC(=O)O)NC(=O)[C@H](CCCCN)NC(=O)[C@H](CS)NC(=O)[C@@H]1CCCN1C(=O)[C@H](CC(C)C)NC(=O)[C@H](CC(C)C)NC(=O)[C@H](CCCCN)NC(=O)c1ccccc1-c1c2ccc(=O)cc-2oc2cc(O)ccc12)C(=O)N1CCC[C@H]1C(=O)N[C@@H](CC(N)=O)C(=O)N1CCC[C@H]1C(=O)N[C@@H](CCCNC(=N)N)C(=O)N[C@@H](CS)C(=O)N[C@@H](Cc1c[nH]c2ccccc12)C(=O)N[C@@H](CS)C(=O)NCC(=O)N[C@@H](C)C(=O)N[C@@H](CC(=O)O)C(=O)N[C@@H](CC(C)C)C(=O)N[C@@H](CCC(=O)O)C(=O)N[C@@H](CS)C(=O)N[C@@H](C)C(=O)N[C@@H](CCC(N)=O)C(=O)N[C@@H](CC(=O)O)C(=O)N[C@@H](CCC(N)=O)C(=O)N[C@@H](Cc1ccc(O)cc1)C(=O)N[C@@H](CS)C(=O)N[C@@H](C)C(=O)N[C@@H](Cc1ccccc1)C(=O)N[C@H](C(=O)N1CCC[C@H]1C(=O)N[C@@H](CCC(N)=O)C(=O)N[C@@H](CS)C(=O)O)[C@@H](C)CC (X1-KLLPCKEWHQGIPNPRCWCGADLECAQDQYCAFIPQC-OH) |
| inactive | – | inactive | – | 800 nM | CC[C@H](C)[C@H](NC(=O)[C@H](CC(=O)O)NC(=O)[C@H](CC(=O)O)NC(=O)[C@H](CCSC)NC(=O)[C@@H]1CCCN1C(=O)[C@H](CCCCN)NC(=O)[C@@H](NC(=O)[C@H](CC(C)C)NC(=O)[C@H](CCC(=O)O)NC(=O)[C@H](CO)NC(=O)[C@H](CCCNC(=N)N)NC(=O)[C@@H]1CCCN1C(=O)[C@H](CCCNC(=N)N)NC(=O)c1ccccc1-c1c2ccc(=O)cc-2oc2cc(O)ccc12)[C@@H](C)CC)C(=O)N[C@@H](Cc1ccc(O)cc1)C(=O)N[C@@H](CCC(N)=O)C(=O)N[C@@H](CCCNC(=N)N)C(=O)N1CCC[C@H]1C(=O)N[C@H](C(=O)N[C@@H](CCC(=O)O)C(=O)N[C@@H](Cc1ccccc1)C(=O)N1CCC[C@H]1C(=O)N[C@@H](CC(N)=O)C(=O)N[C@@H](CC(C)C)C(=O)N1CCC[C@H]1C(=O)N[C@@H](CC(C)C)C(=O)N[C@@H](CCCCN)C(=O)N1CCC[C@H]1C(=O)N[C@@H](CCCNC(=N)N)C(=O)N[C@@H](CCC(=O)O)C(=O)O)C(C)C (X1-RPRSELIKPMDDIYQRPVEFPNLPLKPRE-OH) |

Reference: ChEMBL document CHEMBL3351848, “Novel insights into structure and function of factor XIIIa-inhibitor tridegin” (J Med Chem, 2014)
